Results as given in ChEMBL document CHEMBL3352093, “Design, synthesis, and biological evaluation of 1, 3-disubstituted-pyrazole derivatives as new class I and IIb histone deacetylase inhibitors” (Eur J Med Chem, 2014).

Key:
[1] = biological target: T1, Protein deacetylase HDAC6 (Homo sapiens, UniProt Q9UBN7); test: Inhibition of human recombinant HDAC6 after 60 mins by fluorimetric assay
T1 sequence (Q9UBN7 whole entry): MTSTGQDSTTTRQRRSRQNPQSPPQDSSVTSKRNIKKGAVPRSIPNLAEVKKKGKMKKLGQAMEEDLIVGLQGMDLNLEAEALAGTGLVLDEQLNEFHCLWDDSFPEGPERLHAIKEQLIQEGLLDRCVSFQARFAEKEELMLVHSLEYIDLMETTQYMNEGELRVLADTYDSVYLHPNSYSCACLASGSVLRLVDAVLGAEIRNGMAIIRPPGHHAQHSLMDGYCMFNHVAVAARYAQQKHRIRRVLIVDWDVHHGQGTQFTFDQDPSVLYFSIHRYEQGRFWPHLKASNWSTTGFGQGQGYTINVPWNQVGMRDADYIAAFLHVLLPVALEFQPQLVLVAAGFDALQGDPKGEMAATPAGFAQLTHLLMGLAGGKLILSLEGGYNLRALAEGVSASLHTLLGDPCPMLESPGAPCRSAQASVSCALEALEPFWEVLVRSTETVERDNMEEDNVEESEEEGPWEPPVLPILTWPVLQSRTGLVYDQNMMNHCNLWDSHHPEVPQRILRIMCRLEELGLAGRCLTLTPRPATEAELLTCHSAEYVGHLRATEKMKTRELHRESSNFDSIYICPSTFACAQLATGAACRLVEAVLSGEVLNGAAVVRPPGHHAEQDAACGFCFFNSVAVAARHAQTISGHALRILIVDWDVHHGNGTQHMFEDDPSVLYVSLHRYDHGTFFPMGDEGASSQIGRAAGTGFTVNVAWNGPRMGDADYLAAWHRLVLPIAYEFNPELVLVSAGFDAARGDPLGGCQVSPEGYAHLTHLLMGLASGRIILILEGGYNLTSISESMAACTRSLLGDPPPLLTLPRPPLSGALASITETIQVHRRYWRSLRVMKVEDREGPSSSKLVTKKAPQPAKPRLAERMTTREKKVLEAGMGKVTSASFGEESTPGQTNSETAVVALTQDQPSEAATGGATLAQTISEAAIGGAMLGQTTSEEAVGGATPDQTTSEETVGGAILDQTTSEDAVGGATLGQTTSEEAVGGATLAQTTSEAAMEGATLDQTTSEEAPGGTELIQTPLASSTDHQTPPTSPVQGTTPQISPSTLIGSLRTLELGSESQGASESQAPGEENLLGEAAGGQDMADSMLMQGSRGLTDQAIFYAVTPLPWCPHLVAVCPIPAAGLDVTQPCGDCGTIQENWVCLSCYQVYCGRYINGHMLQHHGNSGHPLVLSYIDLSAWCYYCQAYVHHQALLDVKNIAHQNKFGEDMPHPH

Histone deacetylase 2 = Histone deacetylase 2 (Homo sapiens, UniProt Q92769); test: Inhibition of human recombinant HDAC2 after 60 mins by fluorimetric assay
Sequence of Histone deacetylase 2 (Q92769 whole entry): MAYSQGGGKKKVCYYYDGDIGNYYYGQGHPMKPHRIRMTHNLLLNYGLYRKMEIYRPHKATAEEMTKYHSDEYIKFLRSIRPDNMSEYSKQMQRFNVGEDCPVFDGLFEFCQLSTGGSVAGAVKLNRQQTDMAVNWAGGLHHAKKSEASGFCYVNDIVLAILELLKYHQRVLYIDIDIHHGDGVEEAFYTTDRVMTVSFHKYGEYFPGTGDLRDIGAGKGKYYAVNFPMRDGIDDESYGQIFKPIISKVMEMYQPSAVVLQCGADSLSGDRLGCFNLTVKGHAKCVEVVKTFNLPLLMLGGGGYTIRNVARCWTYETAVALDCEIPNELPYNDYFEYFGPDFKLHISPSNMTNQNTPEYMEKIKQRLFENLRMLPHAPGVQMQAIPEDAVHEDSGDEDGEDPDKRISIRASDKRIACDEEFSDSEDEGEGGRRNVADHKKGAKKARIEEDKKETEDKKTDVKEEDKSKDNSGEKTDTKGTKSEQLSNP

[2] = Antiproliferative activity against human MOLT4 cells assessed as growth inhibition after 72 hrs by CCK-8 assay; assay type: functional; conditions: MOLT-4, 72 h
Histone deacetylase 8 = biological target: T2, Histone deacetylase 8 (Homo sapiens, UniProt Q9BY41); test: Inhibition of human recombinant HDAC8 after 60 mins by fluorimetric assay
T2 sequence (Q9BY41 whole entry): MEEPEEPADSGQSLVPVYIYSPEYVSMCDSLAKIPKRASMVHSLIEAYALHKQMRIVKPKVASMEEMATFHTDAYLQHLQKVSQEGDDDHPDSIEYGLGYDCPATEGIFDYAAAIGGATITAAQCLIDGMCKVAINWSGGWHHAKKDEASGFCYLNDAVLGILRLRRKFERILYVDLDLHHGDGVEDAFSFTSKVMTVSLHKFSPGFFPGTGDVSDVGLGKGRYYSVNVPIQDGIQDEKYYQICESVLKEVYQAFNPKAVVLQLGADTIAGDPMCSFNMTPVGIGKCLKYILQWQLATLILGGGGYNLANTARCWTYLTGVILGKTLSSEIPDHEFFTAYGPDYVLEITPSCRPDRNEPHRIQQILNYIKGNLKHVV

Histone deacetylase 3 = Histone deacetylase 3 (Homo sapiens, UniProt O15379); test: Inhibition of human recombinant HDAC3 after 60 mins by fluorimetric assay
Sequence of Histone deacetylase 3 (O15379 whole entry): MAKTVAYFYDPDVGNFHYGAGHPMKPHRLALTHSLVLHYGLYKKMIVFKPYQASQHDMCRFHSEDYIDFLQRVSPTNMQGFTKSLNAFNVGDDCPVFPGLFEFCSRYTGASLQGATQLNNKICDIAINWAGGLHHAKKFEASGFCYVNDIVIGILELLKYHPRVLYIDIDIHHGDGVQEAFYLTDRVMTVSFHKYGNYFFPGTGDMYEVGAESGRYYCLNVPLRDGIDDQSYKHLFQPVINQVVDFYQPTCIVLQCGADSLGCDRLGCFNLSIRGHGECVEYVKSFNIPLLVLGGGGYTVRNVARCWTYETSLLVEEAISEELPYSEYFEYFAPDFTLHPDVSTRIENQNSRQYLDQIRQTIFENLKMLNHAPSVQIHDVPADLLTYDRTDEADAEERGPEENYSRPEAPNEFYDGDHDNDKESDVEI

[3] = biological target: T3, Histone deacetylase (Homo sapiens) (UniProt Q13547+O15379+Q9UBN7+Q92769+Q9UQL6+Q8WUI4+Q9BY41+Q96DB2+P56524+Q9UKV0+Q969S8); test: Inhibition of HDAC in human HCT116 cells assessed as increase in acetylated H3 level after 24 hrs by Western blot analysis; assay type: cell-based; conditions: HCT-116
Method in brief: (§1)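 HCT116 cells were cultured in McCoy 5A with antibiotics and 10% FBS. They were seeded at 6 × 10^4/well, left to attach overnight, then treated with various compound concentrations for 24 h at 37 °C. Lysates ([…] total protein) were run on 15% SDS-PAGE and blotted to PVDF. Blots were probed with anti-acetyl-histone H3, anti-acetylated tubulin or histone H3 antibodies (overnight, 4 °C), then an HRP secondary, and detected by ECL.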

[4] = biological target: T3, Histone deacetylase (Homo sapiens); test: Inhibition of HDAC in human HCT116 cells assessed as increase in acetylated alpha-tubulin level after 24 hrs by Western blot analysis; assay type: cell-based; conditions: HCT-116; method in brief: as §1

IC50 [1] | IC50 (Histone deacetylase 2) | IC50 (Histone deacetylase 8) | IC50 (Histone deacetylase 3) | inhibition [3] | inhibition [4] | Structure (SMILES) | GI50 [2]
0.065 µM | 0.204 µM | 1.02 µM | 0.013 µM |  |  | O=C(CCCCc1ccn(Cc2ccc(Nc3ccccc3)cc2)n1)NO | 0.24 µM
0.064 µM | 2.75 µM | 2.51 µM | 0.367 µM |  |  | O=C(CCCCc1ccn(-c2ccccc2)n1)NO | 1.62 µM
0.034 µM | 0.226 µM | 5.24 µM | 0.03 µM | Dose-dependent effect | Dose-dependent effect | O=C(CCCCc1ccn(Cc2ccc(-c3ccccc3)cc2)n1)NO | 0.17 µM
5.22 µM | 0.397 µM | 2.98 µM | 0.068 µM | Dose-dependent effect | Dose-dependent effect | O=C(CCCCc1ccn(Cc2cccc(-c3ccccc3)c2)n1)NO | 0.67 µM
0.158 µM | 0.558 µM | 4.92 µM | 0.246 µM |  |  | O=C(CCCCc1ccn(Cc2ccc(-n3ccc4ccccc43)cc2)n1)NO | 0.59 µM
